From ChEMBL document CHEMBL5136979, “An Open Drug Discovery Competition: Experimental Validation of Predictive Models in a Series of Novel Antimalarials” (J Med Chem, 2021)
Active and inactive are the calls of the source.

How the values were obtained:
Plasmodium falciparum [1] = assay: Inhibition of Plasmodium falciparum Dd2 ATP4 assessed as increase in cytosolic pH at 5 uM by fluorescence spectrometry
Outline: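 Saponin-isolated (0.05% w/v final) Dd2 trophozoites loaded with pH-sensitive dye BCECF. Fluorescence read and calibrated at 37 °C in plate reader or 1 mL suspensions. Compound at 5 μM. Scored as active if it caused cytosolic alkalinization like 50 nM cipargamin.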

Plasmodium falciparum [2] = assay: Antimalarial activity against chloroquine-sensitive Plasmodium falciparum 3D7 assessed as parasite growth inhibition; format: functional, organism-based
Outline: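 P. falciparum 3D7 asexual blood stages grown in 5% human RBC suspension in RPMI 1640 with 0.5% Albumax II, 12 mM bicarbonate, 0.2 mM hypoxanthine (pH 7.3), gentamicin, 37 °C, 1% O2/3% CO2/N2. 10-point, 1-in-3 dilution series from 10 or 25 μM top. SYBR Green I DNA fluorescence (ex 485/em 528 nm). IC50 from ≥3 independent experiments.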

Plasmodium falciparum [3] = assay: Inhibition of Plasmodium falciparum Dd2 ATP4 assessed as increase in cytosolic [Na+] at 1 uM by fluorescence spectrometry
Outline: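 Dd2 trophozoites freed from erythrocytes with saponin (0.05% w/v final), loaded with Na+-sensitive dye SBFI. Fluorescence measured and calibrated at 37 °C in plate reader or 1 mL cuvette suspensions. Compound tested at 1 μM. Scored as active if it raised cytosolic [Na+] like 50 nM cipargamin.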

SMILES | inhibition (Plasmodium falciparum [1]) | IC50 (Plasmodium falciparum [2]) | inhibition (Plasmodium falciparum [3])
CC(C)(C)Oc1ccc(-c2nnc3cncc(OCC(O)c4ccc(F)c(F)c4)n23)cc1 (stereo not drawn) | Active | 460 nM | Active
FC(F)Oc1ccc(-c2nnc3cncc(OCC(F)(F)F)n23)cc1 | – | > 10000 nM | –
FC(F)Oc1ccc(-c2nnc3cncc(OCCc4ccco4)n23)cc1 | – | 1240 nM | –
CC(O)COc1cncc2nnc(-c3ccc(OC(F)F)cc3)n12 (stereo not drawn) | – | > 25000 nM | –
Fc1ccc(CCNc2cn3c(-c4ccc(OC(F)F)cc4)nnc3cn2)cc1 | – | > 10000 nM | –
O=C(Nc1ccc(Cl)cc1)c1cncc2nnc(-c3ccc(OC(F)F)cc3)n12 | Active | 5000 nM | Active
O=C(Cc1cccc(Cl)c1)Nc1cn2c(-c3ccc(OC(F)F)cc3)nnc2cn1 | – | > 10000 nM | –
NCc1cccc(CCOc2cncc3nnc(-c4ccc(Cl)cc4)n23)c1 | – | 10000 nM | –
Nc1cccc(CCOc2cncc3nnc(-c4ccc(Cl)cc4)n23)c1 | Active | 2420 nM | Active
O=C(Nc1ccc(F)c(Cl)c1)c1cncc2nnc(-c3ccc(OC(F)F)cc3)n12 | Active | 191 nM | Active
Cc1ccc(COc2cncc3nnc(-c4ccc(C(C)C)cc4)n23)cn1 | – | > 25000 nM | –
O=C(Nc1ccnc(C(F)(F)F)c1)c1cncc2nnc(-c3ccc(OC(F)F)cc3)n12 | Active | 140 nM | Active
FC(F)Oc1ccc(-c2nnc3cncc(OCCc4ccccc4)n23)cc1 | Active | 370 nM | Active
O=C(NCc1cccc(C(F)(F)F)c1Cl)c1cncc2nnc(-c3ccc(OC(F)F)cc3)n12 | Active | 309 nM | Active
